The values that follow come from the RNAGym collection of RNA variant scans (doi:10.1126/science.aae0568).

This sample holds only a part of the variants without activity. Where only a bound is given, the exact number is not on record here.

The chains are these.
B1: tRNA (parent)
chain: GUUCCGUUGGCGUAAUGGUAACGCGUCUCCCUCCUAAGGAGAAGACUGCGGGUUCGAGUCCCGUACGGAACG

Variants of B1 are the subject of the data set. The experiment in a line: yeast fitness relative to wild type (ratio to wild type); higher = fitter; tRNA-Arg(CCU), competitive growth, 37 C, YPD. The gist of the method:
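Variants of the tRNA-Arg(CCU) gene, chemically synthesised with a 3% per-site mutation rate at 69 sites, were placed at the native genomic locus in Saccharomyces cerevisiae. The pooled strains were competed in YPD at 37°C for 24 hours in six parallel replicates. Gene amplicons from the start population and from each end population were read by 100-nucleotide paired-end sequencing. Darwinian fitness relative to wild type came from changes in genotype frequencies; genotypes needed ≥ 100 starting reads, and estimates < 0.5 were set to 0.5.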
U2G G9C A70G: the yeast fitness was determined as 0.585. With U2G C22A G25A, the yeast fitness was found to be 0.639. Consider U3A C27G A43G, for which the yeast fitness is at most 0.5.

Consider U2C U35A, for which the yeast fitness was 0.62. Take U2C U13C C27A C61U: the yeast fitness is at most 0.5. Then U2C G12A A15G C29G C33G G41C C66U, with at most 0.5; and U2C A21C G38A, with 0.594; and U2G C11G A20U C24G G51A C60G G68C, with at most 0.5. Then U2G A20U C29A G39A A45C, with 0.586; and U2C U3A C24A C27U G56C C66U, with 0.562; and U2G A21U A36U A45U A65U A70U, with at most 0.5. Then U2G A15G U26C C34U, with 0.611; and U2C C49A, with 0.685; and U2C C24G C29U A69C, with at most 0.5. As to U2G U16G C27A A36C G51A, the yeast fitness was determined as 0.536. To U2C U7G A15G A45U G50A A57C belongs at most 0.5; to U2C G23C C31G C33U A42G G52C G58C, at most 0.5.

Turning to U2C C4U C34A G58A, the yeast fitness is at most 0.5. Then U3A C11U, with 0.808. To U2G A20C G48C belongs at most 0.5; to U2C U16G C30G G63C, at most 0.5; to U2G C5A A43U C55U G68A, at most 0.5. Then U3A C4A U8C C29G A37C A69C, with at most 0.5; and U2G G25C C29U C33U A40G G52A U59C A65U, with 0.581; and U2C A40C G50A C66U, with at most 0.5. As to U2G C11A C24A U26A G44C, the yeast fitness is at most 0.5.

Take U2G G39A C61G: the yeast fitness was at most 0.5.

As to U3A C5A G6C A15G U16A U26G C60G C61U, the yeast fitness was found to be 0.514.

With U2G A15G G17A U28A C29U A45C A69C, the yeast fitness was at most 0.5. Consider U2G C33A C49G U64C G67C, for which the yeast fitness is at most 0.5.

Turning to U2G C31G A57U A65G, the yeast fitness is at most 0.5. Regarding U2G C4U G52C, the yeast fitness is 0.516.

For the variant U2G A36U A45U U53A, the yeast fitness is at most 0.5. For the variant U2C C4A C34A A43G G52C C61A, the yeast fitness was at most 0.5. Turning to U2G C27G C33U, the yeast fitness is 0.644.

Regarding U3A C5U C31A A45C C46G G52C, the yeast fitness was at most 0.5. On to U3A C4U G48U, for which the yeast fitness is at most 0.5.

In the case of U2C U26C C46U, the yeast fitness worked out at 0.683.

As for U2G A42U U47A, the yeast fitness was 0.738. As to U2C C33U, the yeast fitness came to 0.862. With U2C C4A U28C U53C, the yeast fitness was at most 0.5. Regarding U2G A21C C22G A45U G63C, the yeast fitness is at most 0.5. In the case of U2G C4A C22U U28G A42U C61U, the yeast fitness is at most 0.5. Then U2G G12A C55U C61A, with at most 0.5; and U2C U26G A70U, with 0.703. To U2C U19C A37G C49A belongs at most 0.5. Consider U2G U26G C30U U59G U64G G68A, for which the yeast fitness was at most 0.5. For U3A A14G C31G A37U A65U, the yeast fitness is at most 0.5.

Consider U2C C11A C22G U53G, for which the yeast fitness was at most 0.5. For the variant U2G G10A, the yeast fitness was determined as 0.697. Then U2C C29G G39C C55A, with at most 0.5; and U2G A42C U47A G63C A69C, with 0.558. To U2C C30U C31U belongs 0.698; to U2C G17A A69C, 0.576; to U2C U47A C49A, at most 0.5. To U3A C22G C31G belongs at most 0.5; to U2G C11G C66U, at most 0.5.

As for U2G C11G A20U C24G, the yeast fitness is 0.534. Then U3A C5A U8G G10A C31U U47C, with 0.632; and U2G C11G U19C A20G C24U C31G, with at most 0.5; and U2C A42U C62U, with 0.571.

Turning to U2G C33U C34G A69U, the yeast fitness is at most 0.5.

Take U2G C30A U35G G51C: the yeast fitness was at most 0.5. To U2C G48C belongs 1.11; to U2G G18A C27A C30U, at most 0.5; to U2G A57U G67C, at most 0.5. To U2C C33U A69U belongs at most 0.5; to U2C A70C, 0.972.

U2G C22U C66U: the yeast fitness stood at 0.563. To U2G U19A A21G G39C C60G G67C belongs at most 0.5; to U2C U16A U32A A37U C62A, at most 0.5.

With U2G C30U U59C, the yeast fitness is at most 0.5. Then U3A A21C C24G G68A, with at most 0.5; and U3A A65G G68A A70U, with 0.556; and U3A C22U G39A C66U A69C, with at most 0.5.

Regarding U2G C29U, the yeast fitness came to 0.851. Then U3A C4G U8A C24G U53C G58A, with at most 0.5. For the variant U2C C31G G56A, the yeast fitness turned out to be 0.687. To U3A C11U U13A G17C G18C A36C belongs at most 0.5.

U2G G18A C27A C30U A65U: the yeast fitness is at most 0.5. To U2G A21C C22U A70U belongs at most 0.5.

Consider U2C C31G G58A G67U, for which the yeast fitness is at most 0.5. To U2C C11G belongs 0.617. U2C C31G G56A U59A: the yeast fitness was at most 0.5. Turning to U2G C29U U54C A57G U59C, the yeast fitness is at most 0.5. For the variant U2C C5G, the yeast fitness is 0.738. Then U2C C5U, with 0.98; and U2G A14G C27G G52C, with at most 0.5; and U3A A36U A37G, with at most 0.5. In the case of U2G C4U G23C, the yeast fitness is 0.567. For the variant U2C A45U C62U G63C, the yeast fitness is at most 0.5. In the case of U2C U7A A65U, the yeast fitness amounted to 0.725.

Regarding U2C A21G C33G, the yeast fitness was at most 0.5. Consider U2C G23C G51C, for which the yeast fitness is at most 0.5. To U2C A37U A40C belongs 0.633; to U2G C11G A20U C24G C60G G68C, 0.518.

Regarding U3A C11G C61A, the yeast fitness was at most 0.5. Then U3A A36U A43G G52C, with at most 0.5; and U2C G6C A21C C66U, with at most 0.5; and U2C G6C A42G A65U G67A, with at most 0.5. To U3A C5G A21U C22U G41A A43C G51C C66U G67U belongs at most 0.5; to U2G C11A C24A U26A G44C G68A, at most 0.5; to U2C C46G A65C, 0.678. On to U2G C5U, for which the yeast fitness was 0.877. To U2C G12C belongs 0.831; to U3A C11G G12A C22U G39A, at most 0.5. As to U3A A65C A70U, the yeast fitness was determined as 0.66. Then U2G A21C C22U C60G, with at most 0.5.

As for U3A C4U C11A G44A, the yeast fitness was at most 0.5. Turning to U2G A15C G17C C22G C24A C31A G67C, the yeast fitness was determined as 0.579. Then U3A A15U A21C G39C A43G U54C, with at most 0.5; and U3A C4U C33G C34G A57U, with 0.63; and U3A C27G C31U C33U A42C G58C, with at most 0.5. To U2G G10C A70C belongs at most 0.5. Then U2G C22U U32C A43C G50C, with at most 0.5. Turning to U2C C5A A40G, the yeast fitness is 0.563. With U2C C27U C31U U32G C55A G63A, the yeast fitness was 0.645. To U2G G9C A20G A42C C46G C49U A69C belongs 0.576. Take U2G U7G U16C C24U C34U G50A U54C A65U: the yeast fitness was at most 0.5.

Regarding U2G G10C A45U C46U U47C U64C, the yeast fitness is at most 0.5.

Regarding U2G G12A A15U C24G U53A U64A, the yeast fitness was at most 0.5. To U2G C5G C34G C49G belongs 0.505; to U2C G48A G52A, 0.623. Then U2C C66A, with 0.611; and U3A C4U C33G C34G U54A, with at most 0.5; and U2G G9C A20G A42C C46G C49U C62A A69C, with at most 0.5. Then U2C G6A A20U C30U A36U C49A, with at most 0.5; and U3A C24U C31G A37G, with at most 0.5; and U2C U26C, with 0.947. For the variant U3A C4U G10A C33G C34G A57U, the yeast fitness was at most 0.5.

In the case of U2C U16C C22A C29A G51C, the yeast fitness is at most 0.5.

For the variant U2C G9A C31A C49A U59A C61G, the yeast fitness is at most 0.5. U2C C5G C24U G38C G39A: the yeast fitness is at most 0.5. For the variant U2G G17C C33U U47A A69U, the yeast fitness is at most 0.5. U2C C5G C33G C60A G67C: the yeast fitness is at most 0.5. On to U2G C62U, for which the yeast fitness is 0.863.

On to U2G C55U C62G C66A, for which the yeast fitness is 0.577. To U2G C4A C22U U28G A42U C49A belongs at most 0.5; to U2C C30G C61U G68A, at most 0.5. With U3A A65C, the yeast fitness amounted to 0.879. Take U2C C27U U28G C33G A36G: the yeast fitness amounted to 0.544.

Take U2C U47A C62U: the yeast fitness stood at 0.531. To U2C G10C belongs 0.724; to U2G C30U C46A, 0.692.

Take U2C C24A U26A U47C C61U: the yeast fitness stood at 0.628.

U2G C24G C30G C31U U35A A36U G44A G63C: the yeast fitness was determined as 0.552. Then U2C U8G C31G A42C C49U G56A C61G, with at most 0.5. To U3A A36U A57G G63C belongs 0.681; to U2G U47G G67U, at most 0.5; to U2C U53C C61G, at most 0.5. To U2C G17C G23C G25C U35A A42U C66U belongs at most 0.5; to U2C U19G U28G, at most 0.5. Take U3A C4U U8A G10A A21G U53A A65C A70G: the yeast fitness was at most 0.5. Then U2G G39C, with 0.715; and U2G C31A G56U G67A, with at most 0.5. Then U2G C11U A20C A70C, with 0.667.

For the variant U2G U19A A21G A42C G48C C49A, the yeast fitness is at most 0.5. To U2G G6A G12A C27U A36U C60G belongs at most 0.5; to U2C U7G A40C G51A G67A, at most 0.5; to U2C A43C, 0.874. U2C A37G A70C: the yeast fitness stood at 0.561. Then U3A A36G G68A A70C, with 0.566; and U2C U3C, with 0.885. To U2C C31A G50C A70G belongs at most 0.5; to U3A A15C G44A A57U, at most 0.5. Take U3A A20G C29U G48C: the yeast fitness was at most 0.5.

Take U2C C30U U54A: the yeast fitness was at most 0.5.
